# Assay results: ChEMBL document CHEMBL3352055, “Synthesis and structure-activity relationship studies of small molecule disruptors of EWS-FLI1 interactions in Ewing's sarcoma” (J Med Chem, 2014)
# Calls of active or inactive are those of the source. No cut-off for these calls is given here.
# How the values were obtained:
# [1] = Growth inhibition of human PANC1 cells after 3 days by WST1 assay; assay type: cell-based, PANC-1
# Summary of the method: (§1)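 Cells plated at 5000–15000 per well in colorless medium. TC32 and TC71 grown in RPMI with 10% FBS and 1% HEPES; PANC1 in DMEM with 10% FBS. Compounds or DMSO vehicle added the day after plating. Viable cells measured by MTT or WST-1 after 3 days. GI50 from nonlinear regression.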
# [2] = Growth inhibition of human TC32 cells harboring EWS-FLI1 fusion protein after 3 days by WST1 assay; assay type: functional; details: TC-32, 72 h; summary of the method: as §1
# [3] = Growth inhibition of human TC71 cells harboring EWS-FLI1 fusion protein after 3 days by WST1 assay; assay type: functional; details: TC-71, 72 h; summary of the method: as §1
# [4] = molecular target: Friend leukemia integration 1 transcription factor (Proto-oncogene Fli-1)/RNA-binding protein EWS (Homo sapiens) (UniProt Q01844+Q01543); assay: (§2) Inhibition of transcriptional activity of full-length EWS-FLI1 (unknown origin) expressed in COS7 cells by NR0B1-luciferase reporter gene assay; assay type: cell-based; details: COS-7
# Summary of the method: (§3)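 COS7 cells transiently co-transfected with an NR0B1 luciferase reporter carrying EWS-FLI1 binding sites plus full-length EWS-FLI1 or empty pCI-neo vector. Treated 1.5 h after transfection with 0.05–15 μM compound or DMSO. Luciferase read 20 h later, quadruplicate wells, mean ± SD. IC50 from sigmoidal dose–response fit.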
# [5] = molecular target: T1, Friend leukemia integration 1 transcription factor (Proto-oncogene Fli-1)/RNA-binding protein EWS (Homo sapiens, UniProt Q01543+Q01844); assay: as §2; assay type: cell-based, COS-7; summary of the method: as §3
# T1 sequence (Q01844 whole entry): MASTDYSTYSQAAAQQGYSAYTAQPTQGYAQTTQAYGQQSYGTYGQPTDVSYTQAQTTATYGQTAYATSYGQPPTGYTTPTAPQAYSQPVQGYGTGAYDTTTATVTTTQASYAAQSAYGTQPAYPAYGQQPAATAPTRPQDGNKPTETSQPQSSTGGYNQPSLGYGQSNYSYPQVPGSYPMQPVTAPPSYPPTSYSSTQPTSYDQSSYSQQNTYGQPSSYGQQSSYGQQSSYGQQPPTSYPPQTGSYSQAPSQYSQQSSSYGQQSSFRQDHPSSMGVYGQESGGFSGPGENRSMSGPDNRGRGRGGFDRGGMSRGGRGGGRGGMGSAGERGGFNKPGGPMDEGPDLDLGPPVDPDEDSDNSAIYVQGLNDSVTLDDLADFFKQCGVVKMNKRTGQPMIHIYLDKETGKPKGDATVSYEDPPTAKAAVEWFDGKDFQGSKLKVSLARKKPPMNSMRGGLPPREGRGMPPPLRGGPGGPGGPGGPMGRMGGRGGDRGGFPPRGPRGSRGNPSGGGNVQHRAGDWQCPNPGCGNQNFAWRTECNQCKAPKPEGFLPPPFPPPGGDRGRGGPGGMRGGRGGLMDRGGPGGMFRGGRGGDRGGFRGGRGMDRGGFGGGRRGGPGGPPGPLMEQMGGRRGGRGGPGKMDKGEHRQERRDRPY
# T1 sequence (Q01543 whole entry): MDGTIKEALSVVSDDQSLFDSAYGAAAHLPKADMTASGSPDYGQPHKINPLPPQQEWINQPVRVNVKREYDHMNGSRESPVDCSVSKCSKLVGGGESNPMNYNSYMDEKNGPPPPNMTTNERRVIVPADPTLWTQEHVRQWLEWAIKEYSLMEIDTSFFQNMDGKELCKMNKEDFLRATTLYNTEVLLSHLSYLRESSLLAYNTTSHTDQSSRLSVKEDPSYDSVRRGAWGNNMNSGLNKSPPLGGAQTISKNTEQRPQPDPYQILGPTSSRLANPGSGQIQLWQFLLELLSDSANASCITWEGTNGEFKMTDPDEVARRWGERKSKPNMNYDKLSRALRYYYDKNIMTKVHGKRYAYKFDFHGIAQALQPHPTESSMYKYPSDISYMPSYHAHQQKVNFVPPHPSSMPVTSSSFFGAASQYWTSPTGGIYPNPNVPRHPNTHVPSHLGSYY
# [6] = molecular target: T1, Friend leukemia integration 1 transcription factor (Proto-oncogene Fli-1)/RNA-binding protein EWS; assay: Binding affinity to purified recombinant EWS-FLI1 (unknown origin) after 1 hr by colorimetric phosphatase assay; assay type: protein assay
# Summary of the method: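 His-tagged EWS-FLI1 expressed in BL21 (1 mM IPTG, 2 h at 27 °C) and purified from inclusion bodies by Ni column with on-column refolding. Plates coated overnight with 20 nM protein and blocked with 4% BSA for 1 h at RT. Biotin conjugate (1–100 μM) incubated 1 h, then HRP-streptavidin 1:5000 for 1 h at RT. Phosphatase substrate read at 405 nm. BSA-coated wells used as control. Kd taken from the saturation curve.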
# [7] = Cytotoxicity against african green monkey COS7 cells after 48 hrs by WST1 assay; assay type: cell-based; details: chlorocebus aethiops, cos-7, 48 h
# Summary of the method: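 COS7 cells (monkey kidney, lacking EWS-FLI1) grown in DMEM with 10% FBS. Compound exposure for 48 h, with viability read by WST proliferation assay.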
SMILES,GI50 at 72 h [1] [µM],GI50 [2] [µM],GI50 [3] [µM],inhibition activity (qualitative call) [4],IC50 [5] [µM],Kd [6] [µM],Activity [7]
COc1ccc(C(=O)CC2(O)C(=O)Nc3c(F)ccc(F)c32)cc1 (stereo not given),> 10,> 10,> 10,–,–,–,–
O=C(CC1(O)C(=O)Nc2c(Cl)ccc(Cl)c21)c1ccc(Oc2ccccc2)cc1 (stereo not given),> 10,> 10,> 10,–,–,–,–
Nc1ccc(C(=O)CC2(O)C(=O)Nc3c(Cl)ccc(Cl)c32)cc1 (stereo not given),> 10,> 10,> 10,–,–,–,–
COc1ccc(C(=O)CC2(OC)C(=O)N(C)c3c(Cl)ccc(Cl)c32)cc1 (stereo not given),> 10,> 10,> 10,Active,–,–,–
Cc1ccc(C(=O)CC2(O)C(=O)Nc3c(Cl)ccc(Cl)c32)cc1 (stereo not given),> 10,> 10,> 10,–,–,–,–
CSc1ccc(C(=O)CC2(O)C(=O)Nc3c(Cl)ccc(Cl)c32)cc1 (stereo not given),> 10,0.98,0.91,–,0.33,–,–
CNc1ccc(C(=O)CC2(O)C(=O)Nc3c(Cl)ccc(Cl)c32)cc1 (stereo not given),> 10,0.34,0.39,–,0.18,–,–
O=C(CC1(O)C(=O)Nc2c(Cl)ccc(Cl)c21)c1ccc(F)cc1 (stereo not given),> 10,> 10,> 10,–,–,–,–
N#Cc1ccc(C(=O)CC2(O)C(=O)Nc3c(Cl)ccc(Cl)c32)cc1 (stereo not given),> 10,> 10,> 10,–,–,–,–
O=C(CC1(O)C(=O)Nc2c(Cl)ccc(Cl)c21)c1ccc(C(F)(F)F)cc1 (stereo not given),11,2.9,6.9,–,–,–,–
COc1ccccc1C(=O)CC1(O)C(=O)Nc2c(Cl)ccc(Cl)c21 (stereo not given),> 10,> 10,> 10,inactive,–,–,–
COc1ccc(C(=O)CC2(O)C(=O)Nc3c(C)ccc(C)c32)cc1 (stereo not given),> 10,> 10,> 10,–,–,–,–
CCOc1ccc(C(=O)CC2(O)C(=O)Nc3c(Cl)ccc(Cl)c32)cc1 (stereo not given),> 10,2.7,3.57,Active,–,–,–
CN(C(=O)CCCCCNC(=O)CCCC[C@H]1SCC2NC(=O)NC21)c1ccc(C(=O)CC2(O)C(=O)Nc3c(Cl)ccc(Cl)c32)cc1 (stereo not given in full),–,–,–,–,–,4.8,–
COc1ccc(C(=O)CC2(O)C(=O)N(c3ccccc3)c3c(Cl)ccc(Cl)c32)cc1 (stereo not given),> 10,> 10,> 10,–,–,–,–
COc1ccc(C(=O)CC2(O)C(=O)Nc3c(Cl)cccc32)cc1 (stereo not given),> 10,> 10,> 10,–,–,–,–
COc1cccc(C(=O)CC2(O)C(=O)Nc3c(Cl)ccc(Cl)c32)c1OC (stereo not given),> 10,> 10,> 10,–,–,–,–

SMILES,GI50 at 72 h [1] [µM],GI50 [2] [µM],GI50 [3] [µM],inhibition activity (qualitative call) [4],IC50 [5] [µM],Kd [6] [µM],Activity [7]
CC(C)Oc1ccc(C(=O)CC2(O)C(=O)Nc3c(Cl)ccc(Cl)c32)cc1 (stereo not given),> 10,> 10,> 10,–,–,–,–
COc1ccc(C(=O)CC2(O)C(=O)Nc3cc(Cl)c(Cl)cc32)cc1 (stereo not given),> 10,> 10,> 10,–,–,–,–
COc1ccc(C(=O)CC2(O)C(=O)Nc3ccccc32)cc1 (stereo not given),> 10,> 10,> 10,–,–,–,–
O=C(CC1(O)C(=O)Nc2c(Cl)ccc(Cl)c21)c1ccc(I)cc1 (stereo not given),> 10,> 10,> 10,–,–,–,–
COc1ccc(C(=O)CC2(OC)C(=O)Nc3c(Cl)ccc(Cl)c32)cc1 (stereo not given),> 10,> 10,> 10,inactive,–,–,–
COc1ccc(C(=O)CC2(O)C(=O)N(C)c3c(Cl)ccc(Cl)c32)cc1 (stereo not given),> 10,2.2,> 10,Active,–,–,–
COc1cc(OC)cc(C(=O)CC2(O)C(=O)Nc3c(Cl)ccc(Cl)c32)c1 (stereo not given),> 10,9,> 10,–,–,–,–
COc1ccc(C(=O)CC2(O)C(=O)Nc3c(Cl)ccc(Cl)c32)cc1 (stereo not given),> 10,0.94,0.92,Dose-dependent effect,0.35,–,Non-toxic
COc1ccc(C(=O)CC2(O)C(=O)Nc3cccc(Cl)c32)cc1 (stereo not given),> 10,> 10,> 10,–,–,–,–
COc1cccc(C(=O)CC2(O)C(=O)Nc3c(Cl)ccc(Cl)c32)c1 (stereo not given),> 10,> 10,> 10,–,–,–,–
COc1ccc(C(=O)CC2(O)C(=O)Nc3c(Cl)ccc(Cl)c32)c(OC)c1OC (stereo not given),> 10,2.7,4.4,–,–,–,–
COc1ccc(C(=O)CC2(O)C(=O)Nc3c(Cl)ccc(Cl)c32)c(OC)c1 (stereo not given),> 10,2.6,2.8,Active,–,–,–
CN(C)c1ccc(C(=O)CC2(O)C(=O)Nc3c(Cl)ccc(Cl)c32)cc1 (stereo not given),> 10,0.26,0.4,–,0.15,–,–
COc1ccc(C(=O)CC2(O)C(=O)Nc3ccc(Cl)cc32)cc1 (stereo not given),> 10,> 10,> 10,–,–,–,–
O=C(CC1(O)C(=O)Nc2c(Cl)ccc(Cl)c21)c1ccccc1 (stereo not given),> 10,> 10,> 10,–,–,–,–
COc1ccc(C(=O)CC2(O)C(=O)Nc3c(OC)ccc(OC)c32)cc1 (stereo not given),> 10,1,0.94,–,0.77,–,–
